Test results as given in PubChem BioAssay.
The other results are listed elsewhere or left out. Active and inactive are the calls of the source.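 The calls were made as follows, unless noted: active = substances whose mean melting-temperature shift, as a percentage of the reference inhibitor's shift, reaches about 5.3% (limit read from the data); inactive = the rest.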

Key:
[1] = inhibition of Brca1/Bard1 split-luciferase complementation, confirmation, counter-screen for Mdm2/MdmX interaction inhibitor project, luminescence, single concentration (AID 504668; call rule not given here); conditions: Brca1/Bard1 bimolecular luciferase complementation counterscreen, at 8 µM, stronger effect = higher value
[2] = target: Tumor necrosis factor receptor superfamily member 10B (Homo sapiens) (UniProt O14763); assay: caspase-8 TRAIL sensitization, hit retest, confirmation, cell-based, NB7+caspase-8, with/without TRAIL, luminescence panel (AID 651596; in the data active = activity above about 50%); conditions: NB7 neuroblastoma + caspase-8, TRAIL sensitization, luminescence viability, with TRAIL, mean of runs, at 10 µM, stronger effect = higher value
[3] = as above; conditions: NB7 neuroblastoma + caspase-8, without TRAIL, luminescence viability, without TRAIL, mean of runs, at 10 µM
[4] = target: Tumor necrosis factor receptor superfamily member 10B (Homo sapiens) (UniProt O14763); assay: TRAIL sensitizers in caspase-8 expressing neuroblastoma cells, dose response, NB7 cells plus caspase-8, luminescence, panel (AID 652002); conditions: NB7 neuroblastoma +caspase-8, TRAIL sensitization, luminescence viability, NB7+Caspase-8, with TRAIL, run 1; at 12.5 µM (top of the series)
[5] = target: Tumor necrosis factor receptor superfamily member 10B (Homo sapiens) (UniProt O14763); assay: as above; conditions: NB7 neuroblastoma +caspase-8, TRAIL sensitization, luminescence viability, NB7+Caspase-8, with TRAIL, run 2; at 12.5 µM (top of the series)
[6] = as above; conditions: NB7 neuroblastoma +caspase-8, no TRAIL, compound-alone cytotoxicity counter-screen, luminescence viability, NB7+Caspase-8, run 1; at 12.5 µM (top of the series) unless noted
[7] = as above; conditions: NB7 neuroblastoma +caspase-8, no TRAIL, compound-alone cytotoxicity counter-screen, luminescence viability, NB7+Caspase-8, run 2; at 12.5 µM (top of the series) unless noted
[8] = target: Carboxy-terminal domain RNA polymerase II polypeptide A small phosphatase 1 (Homo sapiens) (UniProt Q9GZU7); assay: Scp-1 binding by thermal shift, confirmation, orthogonal assay for Scp-1 inhibitor project, biophysical, differential scanning fluorimetry (AID 540329); conditions: Recombinant SCP1, Sypro Orange thermal shift Tm; at 40 µM; stronger effect = higher value;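 also: 0% = Tm of DMSO wells and 100% = Tm with sodium orthovanadate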
Method in brief: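 material = Scp-1 phosphatase domain | quantity = Scp-1 protein added from a 10 µM stock solution | timing = 20-95 °C thermal ramp | detection = differential scanning fluorimetry | measure = compound-induced change in Scp-1 melting temperature, scaled to vanadate | controls = vanadate reference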

Sequence of Tumor necrosis factor receptor superfamily member 10B (Homo sapiens) (O14763 whole entry, looked up): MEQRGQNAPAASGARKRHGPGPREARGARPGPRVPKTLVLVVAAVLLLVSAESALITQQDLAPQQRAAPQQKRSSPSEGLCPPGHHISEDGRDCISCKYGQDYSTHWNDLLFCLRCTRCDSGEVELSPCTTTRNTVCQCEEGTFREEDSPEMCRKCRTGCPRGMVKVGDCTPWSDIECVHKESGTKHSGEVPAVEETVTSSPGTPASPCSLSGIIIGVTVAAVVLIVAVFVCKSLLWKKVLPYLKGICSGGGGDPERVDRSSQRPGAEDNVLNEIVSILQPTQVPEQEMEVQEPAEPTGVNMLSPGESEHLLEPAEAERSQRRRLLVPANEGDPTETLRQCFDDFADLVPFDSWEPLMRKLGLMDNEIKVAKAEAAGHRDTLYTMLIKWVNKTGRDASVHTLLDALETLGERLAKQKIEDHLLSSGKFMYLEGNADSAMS
Sequence of Carboxy-terminal domain RNA polymerase II polypeptide A small phosphatase 1 (Homo sapiens) (Q9GZU7 76-261 limits assumed): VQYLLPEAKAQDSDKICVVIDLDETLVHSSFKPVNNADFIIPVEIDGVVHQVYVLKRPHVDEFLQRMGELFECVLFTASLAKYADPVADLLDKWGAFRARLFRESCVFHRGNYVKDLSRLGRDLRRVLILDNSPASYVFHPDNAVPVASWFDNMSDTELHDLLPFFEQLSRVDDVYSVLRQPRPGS

Compound: CCCCCc1cc(=O)oc2c(C(CCN(CC)CC)c3cc(OC)c(OC)c(OC)c3)c(OC)cc(OC)c12 (stereo unspecified)
- inhibition [1]: 32% (active)
- activity [2]: 52.9%
- activity [3]: 54.7%
- activity, % sensitization [4]: -8.61%
- activity, % sensitization [5]: 49.1%
- activity, % sensitization [6]: -1%
- activity, % sensitization [7]: 3.69%

Compound: O=C(Nc1cccc(F)c1)c1cc(-c2ccco2)nc2ccccc12
- thermal shift relative to vanadate control [8]: -0.45% (inactive)

Compound: O=C(COC(=O)c1ccc(F)cc1F)Nc1ncccn1
- thermal shift relative to vanadate control [8]: 1.27% (inactive)

Compound: CS(=O)(=O)C1=NN2C(=N)/C(=C\c3ccc(OCCOc4ccccc4)cc3)C(=O)N=C2S1
- thermal shift relative to vanadate control [8]: 280% (active)

Compound: Cc1c(Cl)cnc(NC(=O)COC(=O)c2ccc(S(=O)(=O)NCc3ccco3)cc2)c1Cl
- thermal shift relative to vanadate control [8]: 10.3% (active)

Compound: COc1ccc(NC(=O)CN(C)C(=O)/C=C/c2cn(Cc3ccccc3)nc2-c2cccnc2)cc1
- thermal shift relative to vanadate control [8]: -16.5% (inactive)

Compound: COc1ccc(Cl)cc1NC(=O)CCS(=O)(=O)c1ccc(Br)cc1
- thermal shift relative to vanadate control [8]: 3.48% (inactive)

Compound: Cc1ccc(NC(=O)CSc2nc3ccc(Nc4nc(N5CCOCC5)nc(N5CCOCC5)n4)cc3s2)cc1
- inhibition [1]: 26.2% (active)
- activity [2]: 58.1%
- activity [3]: 40.5%
- activity, % sensitization [4]: -7.95%
- activity, % sensitization [5]: -11.3%
- activity, % sensitization [6]: -21% [at 6.25 µM]
- activity, % sensitization [7]: -31.8%

Compound: O=C(CCNC(=O)c1ccccc1)NN=Cc1ccc(Br)o1
- thermal shift relative to vanadate control [8]: -12.5% (inactive)

Compound: Cn1c(N)c(C(=O)COC(=O)c2ccccc2C(=O)c2ccc(Cl)c([N+](=O)[O-])c2)c(=O)n(C)c1=O
- inhibition [1]: 26.2% (active)
- activity [2]: 98.5%
- activity [3]: 99%

Compound: COCCCn1c(Cc2csc(Nc3cccc(Cl)c3)n2)nnc1SCC(=O)OC1CCCCC1
- thermal shift relative to vanadate control [8]: -0.65% (inactive)

Compound: Cc1cc(/C=C2\SC(=O)N(C)C2=O)c(C)n1-c1cccc(C(=O)O)c1
- thermal shift relative to vanadate control [8]: 1.65% (inactive)
